# Screening results as filed in PubChem.
# Shown are actives, neighbours in structure and some others; about 2.5% of the full set was active somewhere.
# PfGluPho inh: PfG6PD (Plasmodium falciparum) enzyme inhibition. inhibition, % at 20 µM. actives 0.78% (n = 350,000). PfGluPho enzyme, NADPH resazurin-diaphorase fluorescence;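 active = inhibition reaching at least a set limit at 20 µM in the primary screen, cut at about 59% in these data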;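 also: 0% = DMSO wells with substrate and 100% = DMSO wells lacking glucose-6-phosphate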
# EP2 antag: blocks the human prostaglandin E2 receptor EP2 | P43116 | C6 glioma cells expressing human EP2, cAMP TR-FRET; cells stimulated with saturating PGE2 | inhibition, % at 25 µM | actives 0.52% (n = 260,000);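 active = percent inhibition above 40 after rounding to a whole number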;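 also: rat C6 glioma host cells with rolipram phosphodiesterase inhibitor present; the protocol text gives 20 µM as final concentration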
# Target sequence (P43116 whole entry, looked up): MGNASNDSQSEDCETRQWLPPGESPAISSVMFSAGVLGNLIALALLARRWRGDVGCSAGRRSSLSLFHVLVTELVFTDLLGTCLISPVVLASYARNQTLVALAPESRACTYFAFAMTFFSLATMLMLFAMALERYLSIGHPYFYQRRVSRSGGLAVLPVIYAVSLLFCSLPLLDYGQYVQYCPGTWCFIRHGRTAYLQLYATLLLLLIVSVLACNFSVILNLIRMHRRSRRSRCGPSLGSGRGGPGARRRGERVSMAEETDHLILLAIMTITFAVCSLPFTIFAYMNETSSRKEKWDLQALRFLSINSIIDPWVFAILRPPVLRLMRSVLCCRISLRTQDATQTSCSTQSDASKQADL
# EP2 mod: modulators of human EP2 prostaglandin E2 receptor | actives 0.83% (n = 260,000) | P43116 | induction, % at 25 µM | EP2-expressing cells, cAMP HTRF FRET, PGE2 co-stimulation;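 active = compounds whose cAMP rise, as percent of the full-agonist control response, exceeds 60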;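 also: rat C6 glioma line stably carrying human EP2 under a CMV promoter; the protocol text gives 20 µM as final concentration; 100% = response of wells given 1 µM PGE2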
# Tb hexokinase: blocks Trypanosoma brucei hexokinase 1 activity; recombinant TbHK1, G6PDH-coupled NADH A340; inhibition, % at 10 µM; actives 0.11% (n = 220,000); AID 1430;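 active = inhibition of 50% or more in the single-dose primary screen; inactive = inhibition below 50%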
# PHOSPHO1 block: blocks human PHOSPHO1 phosphatase activity. inhibition, % at 13.3 µM. recombinant PHOSPHO1, absorbance phosphatase assay. AID 1565. Q8TCT1. actives 1.1% (n = 290,000); in the data active = inhibition above about 60%
# Target sequence (Q8TCT1 whole entry, looked up): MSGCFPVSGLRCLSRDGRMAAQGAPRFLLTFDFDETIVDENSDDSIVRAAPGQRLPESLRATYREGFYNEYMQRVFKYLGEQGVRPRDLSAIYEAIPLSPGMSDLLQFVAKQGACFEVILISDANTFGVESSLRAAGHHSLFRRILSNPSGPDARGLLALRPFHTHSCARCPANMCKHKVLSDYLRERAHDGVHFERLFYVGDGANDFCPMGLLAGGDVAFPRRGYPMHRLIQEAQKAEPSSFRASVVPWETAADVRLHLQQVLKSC
# HKDC1 inh: inhibitors of human hexokinase HKDC1; recombinant HKDC1, G6PDH/diaphorase resazurin coupled fluorescence; inhibition, % at 20 µM; actives 0.16% (n = 340,000); AID 493160;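 active = inhibition above about 35% when tested at 20 µM, limit read from the data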;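 also: plate controls were DMSO wells with enzyme for no effect and DMSO wells lacking enzyme for full effect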
#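 Assay system: in-house recombinant HK5 (HKDC1) enzyme. Input: HKDC1 at 5 µg/mL. Medium: Tris pH 8.0 buffer with MgCl2, Tween-20, BSA, BME. Dosing: single 20 µM dose. Schedule: 90 min reaction incubation at room temperature, dark. Signal: resazurin-to-resorufin fluorescence via G6PDH and diaphorase coupling, 525/613 nm. Controls: DMSO-enzyme wells negative, buffer-substituted wells positive.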
# PfGluPho conf: confirmation of Plasmodium falciparum G6PD inhibitors; shares compounds with PfGluPho inh; recombinant PfGluPho, NADPH-diaphorase-resazurin fluorescence; inhibition, % at 20 µM; actives 34% (n = 2,400); AID 504753;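 active = inhibition of at least 50% at 20 µM in any single replicate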;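 also: 0% = DMSO with substrate and 100% = DMSO lacking glucose-6-phosphate substrate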
# Diaph ctr 10uM: inhibits diaphorase or oxidizes, flagging false PfG6PD hits; shares compounds with PfGluPho inh; diaphorase-coupled resazurin reduction, fluorescence, NADPH 10 uM; inhibition, % at 20 µM; actives 39% (n = 820); AID 504862;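 active = average inhibition reaching 50% or more with the compound at 20 µM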;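 also: resorufin red fluorescence formed as diaphorase reduces resazurin using NADPH; 0% = DMSO with enzyme and 100% = DMSO without enzyme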
# Diaphorase 30uM: counter-screen for P. falciparum G6PD inhibitors: diaphorase inhibitors, oxidizers. actives 29% (n = 820). Diaphorase/resazurin coupled assay, resorufin fluorescence, 30 uM NADPH. AID 504863. inhibition, % at 20 µM. shares compounds with PfGluPho inh;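 active = inhibition averaging 50% or more, tested at 20 µM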;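 also: 0% = DMSO with enzyme and 100% = DMSO wells lacking diaphorase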
# * hit, by the source's call; nt = no result shown; ! = a repeat was not active.
SMILES,PfGluPho inh,EP2 antag,EP2 mod,Tb hexokinase,PHOSPHO1 block,HKDC1 inh,PfGluPho conf,Diaph ctr 10uM,Diaphorase 30uM
C[C@]12CC[C@@H]3c4ccc(O)c(O)c4CC[C@H]3[C@@H]1CC[C@@H]2O,100*,89*,-24,nt,36,1,93*,8,23
Clc1ccc(-c2nc3ccc(Cl)cn3c2CN2CCOCC2)cc1,60*,8,-3,-6,5,-5,33,nt,nt
Cc1cccc(C2=NCC(=O)Nc3sc(C)cc32)c1,nt,16,-7,nt,nt,nt,nt,nt,nt
CN(C)c1ccc(C=C2C(=O)NC(=S)NC2=O)cc1,69*,nt,nt,nt,nt,-4,41,nt,nt
CC1=NN=C(c2ccc(N)cc2)c2cc3c(cc2C1)OCO3,44,9,-11,nt,nt,15,9,nt,nt
COC(=O)c1cn(Cc2ccccc2F)c2ccccc12,nt,10,39,nt,nt,nt,nt,nt,nt
CNC(=O)Oc1cccc(-c2cn3cc(Cl)ccc3n2)c1,61*,9,-33,-9,-18,-7,17,nt,nt
O=C1Nc2ccc(Br)cc2C(c2ccc(Cl)cc2)=NC1O (stereo not given),100*,nt,nt,nt,11,5,75*,83*,67*
CCC(COC(=O)NC)NC(=O)Oc1cccc(C)c1 (stereo not given),-24,3,31,1,32,0,nt,nt,nt
Nc1ccc2c3c(cccc13)-c1ccccc1-2,79*,nt,nt,nt,nt,7,82*,-16,-8
CCn1c(C)c(C(=O)Nc2ccc(OC)cc2)c2cc(OC)ccc21,66*,nt,nt,nt,-2,0,26,nt,nt
CCCOc1ccccc1CN1C2CCC1CC(O)(c1nccn1C)C2 (stereo not given),nt,4,-3,nt,nt,nt,nt,nt,nt
CCCCCCCCn1sccc1=O,92*,nt,nt,nt,nt,7,78*,-9,-9
COc1ccc2c(c1)C(NC(C)=O)CCc1cc(OC)c(OC)c(OC)c1-2 (stereo not given),-8,nt,nt,nt,nt,-1,nt,nt,nt
O=C(c1cc([N+](=O)[O-])ccc1N1CCNCC1)N1CCOCC1,7,3,4,-25,14,-9,nt,nt,nt
C=C1C(=O)O[C@@H]2C[C@@H](C)[C@@H]3C=CC(=O)[C@@]3(C)[C@@H](OC(=O)CC(=O)O[C@H]3[C@@H]4C(=C)C(=O)O[C@@H]4C[C@@H](C)[C@@H]4C=CC(=O)[C@]43C)[C@H]12,68*,166*,-44,-3,31,16,56*,-6,-3
Cc1nc2c(=O)n(C)c(=O)nc-2n(C)n1,120*,34,-164,14,68*,18,109*,98*,102*
NC1CCc2cc(O)c(O)cc2C1 (stereo not given),69*,22,6,nt,nt,-1,76*,-2,6
OC1(c2ccc(F)cc2)CC2CCC(C1)N2Cc1nnnn1Cc1ccco1 (stereo not given),nt,9,-46,nt,nt,nt,nt,nt,nt
COc1ccc(OC)c(N2C(=O)NC(=O)/C(=C/c3ccc([N+](=O)[O-])s3)C2=O)c1,62*,18,-27,-12,4,6,38,nt,nt
CC1CCN(C(CC(=O)c2ccccc2)C(=O)c2ccccc2)CC1 (stereo not given),94*,nt,nt,nt,nt,1,0,nt,nt
O=[N+]([O-])c1[nH]cnc1Cl,nt,16,6,nt,nt,nt,nt,nt,nt
COc1cccc(CN2CCN(C(=O)Cc3ccccn3)[C@@H](C)C2)c1,nt,nt,-62,nt,nt,nt,nt,nt,nt
C=CCc1cc(CN2C3CCC2CC(O)(c2nccn2C)C3)cc(OC)c1OCC (stereo not given),nt,2,-18,nt,nt,nt,nt,nt,nt
CNC(=O)Oc1ccc(-c2cn3cc(C)ccc3n2)cc1,62*,2,-16,-4,-5,17,47,nt,nt
SMILES,PfGluPho inh,EP2 antag,EP2 mod,Tb hexokinase,PHOSPHO1 block,HKDC1 inh,PfGluPho conf,Diaph ctr 10uM,Diaphorase 30uM
CN(C)CCN(C(=O)Cc1nn(C)c(=O)c2ccccc12)C1CCCC1,nt,2,-16,nt,nt,nt,nt,nt,nt
Cc1nc(-c2ccccc2)c(CC(=O)N(CCN(C)C)Cc2ccc(F)cc2)s1,nt,8,-27,nt,nt,nt,nt,nt,nt
COC(=O)C12CCc3c(ccc4cc(OC)ccc34)C1=CC(=O)C2 (stereo not given),71*,nt,nt,nt,nt,0,28,nt,nt
CCN1CC2(CO)CCC(O)C34C5CC6C(OC)CC(O)(C5C6OC)C(O)(C(OC)C23)C14 (stereo not given),nt,9,-10,nt,nt,nt,nt,nt,nt
CCN1C(=O)/C(=C\c2ccc([N+](=O)[O-])s2)C(=O)NC1=S,nt,20,-17,-3,28,nt,nt,nt,nt
c1ccc(-c2nc(N3CCOCC3)s[n+]2-c2ccccc2)cc1,59*,-1,27,1,-7,-12,73*,-24,-25
O=C(c1cc(-c2ccc(Cl)cc2)n(-c2ccc(Cl)cc2Cl)n1)N1CCOCC1,82*,-5,41,-6,47,-3,25,nt,nt
CCCC(=O)NC1=C(N2CC2)C(=O)C(NC(=O)CCC)=C(N2CC2)C1=O,81*,nt,nt,nt,nt,10,94*,85*,82*
Cc1cccc(C2=NCC(=O)Nc3sc4c(c32)CCCC4)c1,nt,5,9,nt,nt,nt,nt,nt,nt
Nc1ccc(C2(c3ccc(N)cc3)c3ccccc3-c3ccccc32)cc1,-19,11,22,0,-5,-1,nt,nt,nt
CCCN1CCc2cccc3c2[C@H]1Cc1ccc(O)c(O)c1-3,86*,43*!,40,nt,nt,1,82*,28,11
c1ccc2c(c1)CCNCC2,nt,10,-23,nt,nt,nt,nt,nt,nt
C=Cn1ncc(CN(CCc2ccccc2)Cc2cccs2)c1C,nt,3,60,nt,nt,nt,nt,nt,nt
COc1ccc2c(c1O)-c1c(OC)c(OC)cc3c1[C@H](C2)N(C)CC3,-7,11,17,nt,nt,1,nt,nt,nt
Cc1nc(-c2ccccc2)c(CC(=O)N2CCCCC2CN2CCCC2)s1 (stereo not given),nt,5,-33,nt,nt,nt,nt,nt,nt
